Results as given in ChEMBL document CHEMBL4689842, “EUbOPEN Chemogenomics Library wave 1” (2021).

Test system: HEK-293T
Test: Multiplex assay against HEK293T;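 for Population Tubulin-Different-Phenotype (%): share of the cells with healthy nuclei that show this phenotype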
Assay type: toxicity, cell-based
Details: human
Method in brief: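 Four dyes were applied at seeding to live cells: Hoechst33342, BioTracker Green Microtubule Cytoskeleton Dye, MitoTracker Red and Annexin V Alexa Fluor 680. Imaging after compound addition used a CQ1 microscope at 37°C and 5% CO2. CellPathfinder machine-learning gating then sorted cells into Hoechst high-intensity objects or normal cells, normal cells into healthy, pyknosed or fragmented nuclei, and pyknosed cells into mitotic or apoptotic, with tubulin, mitochondrial-mass and membrane-permeability phenotypes given as per cents of healthy-nucleus cells.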

[1] = 12 h, 1 µM, compound concentration 1 uM, replicate 1
[2] = 12 h, 1 µM, compound concentration 1 uM, replicate 2
[3] = 12 h, 10 µM, compound concentration 10 uM, replicate 1
[4] = 12 h, 10 µM, compound concentration 10 uM, replicate 2
[5] = 24 h, 1 µM, compound concentration 1 uM, replicate 1
[6] = 24 h, 1 µM, compound concentration 1 uM, replicate 2
[7] = 24 h, 10 µM, compound concentration 10 uM, replicate 1
[8] = 24 h, 10 µM, compound concentration 10 uM, replicate 2
[9] = 48 h, 1 µM, compound concentration 1 uM, replicate 1
[10] = 48 h, 1 µM, compound concentration 1 uM, replicate 2
[11] = 48 h, 10 µM, compound concentration 10 uM, replicate 1
[12] = 48 h, 10 µM, compound concentration 10 uM, replicate 2

CCOc1cc2ncc(C#N)c(Nc3ccc(OCc4cccc(F)c4)c(Cl)c3)c2cc1NC(=O)/C=C/CN(C)C [HKI-357]
Population Apoptotic (%) [1]: 18%
Population Fragmented Nuclei (%) [1]: 19%
Population Healthy Nuclei (%) [1]: 59%
Population Hoechst High Intensity Objects (%) [1]: 13%
Population Membrane Permeable-Phenotype (%) [1]: 4%
Population Mitochondria Different-Phenotype (%) [1]: 8%
Population Mitotic Cells (%) [1]: 81%
Population Normal (%) [1]: 86%
Population Pyknosed Nuclei (%) [1]: 21%
Population Tubulin-Different-Phenotype (%) [1]: 4%
Total Cell Count [1]: 555
Population Apoptotic (%) [2]: 10%
Population Fragmented Nuclei (%) [2]: 7%
Population Healthy Nuclei (%) [2]: 87%
Population Hoechst High Intensity Objects (%) [2]: 1%
Population Membrane Permeable-Phenotype (%) [2]: 1%
Population Mitochondria Different-Phenotype (%) [2]: 10%
Population Mitotic Cells (%) [2]: 89%
Population Normal (%) [2]: 98%
Population Pyknosed Nuclei (%) [2]: 5%
Population Tubulin-Different-Phenotype (%) [2]: 7%
Total Cell Count [2]: 1619
Population Apoptotic (%) [3]: 31%
Population Fragmented Nuclei (%) [3]: 13%
Population Healthy Nuclei (%) [3]: 50%
Population Hoechst High Intensity Objects (%) [3]: 10%
Population Membrane Permeable-Phenotype (%) [3]: 19%
Population Mitochondria Different-Phenotype (%) [3]: 16%
Population Mitotic Cells (%) [3]: 68%
Population Normal (%) [3]: 89%
Population Pyknosed Nuclei (%) [3]: 35%
Population Tubulin-Different-Phenotype (%) [3]: 61%
Total Cell Count [3]: 591
Population Apoptotic (%) [4]: 14%
Population Fragmented Nuclei (%) [4]: 3%
Population Healthy Nuclei (%) [4]: 83%
Population Hoechst High Intensity Objects (%) [4]: 2%
Population Membrane Permeable-Phenotype (%) [4]: 11%
Population Mitochondria Different-Phenotype (%) [4]: 23%
Population Mitotic Cells (%) [4]: 85%
Population Normal (%) [4]: 97%
Population Pyknosed Nuclei (%) [4]: 12%
Population Tubulin-Different-Phenotype (%) [4]: 78%
Total Cell Count [4]: 1328
Population Apoptotic (%) [5]: 31%
Population Fragmented Nuclei (%) [5]: 14%
Population Healthy Nuclei (%) [5]: 74%
Population Hoechst High Intensity Objects (%) [5]: 8%
Population Membrane Permeable-Phenotype (%) [5]: 7%
Population Mitochondria Different-Phenotype (%) [5]: 5%
Population Mitotic Cells (%) [5]: 68%
Population Normal (%) [5]: 91%
Population Pyknosed Nuclei (%) [5]: 11%
Population Tubulin-Different-Phenotype (%) [5]: 9%
Total Cell Count [5]: 612
Population Apoptotic (%) [6]: 4%
Population Fragmented Nuclei (%) [6]: 26%
Population Healthy Nuclei (%) [6]: 71%
Population Hoechst High Intensity Objects (%) [6]: 2%
Population Membrane Permeable-Phenotype (%) [6]: 4%
Population Mitochondria Different-Phenotype (%) [6]: 2%
Population Mitotic Cells (%) [6]: 96%
Population Normal (%) [6]: 97%
Population Pyknosed Nuclei (%) [6]: 1%
Population Tubulin-Different-Phenotype (%) [6]: 8%
Total Cell Count [6]: 2811
Population Apoptotic (%) [7]: 28%
Population Fragmented Nuclei (%) [7]: 12%
Population Healthy Nuclei (%) [7]: 59%
Population Hoechst High Intensity Objects (%) [7]: 8%
Population Membrane Permeable-Phenotype (%) [7]: 10%
Population Mitochondria Different-Phenotype (%) [7]: 17%
Population Mitotic Cells (%) [7]: 71%
Population Normal (%) [7]: 91%
Population Pyknosed Nuclei (%) [7]: 28%
Population Tubulin-Different-Phenotype (%) [7]: 72%
Total Cell Count [7]: 592
Population Apoptotic (%) [8]: 11%
Population Fragmented Nuclei (%) [8]: 11%
Population Healthy Nuclei (%) [8]: 81%
Population Hoechst High Intensity Objects (%) [8]: 3%
Population Membrane Permeable-Phenotype (%) [8]: 12%
Population Mitochondria Different-Phenotype (%) [8]: 9%
Population Mitotic Cells (%) [8]: 88%
Population Normal (%) [8]: 96%
Population Pyknosed Nuclei (%) [8]: 6%
Population Tubulin-Different-Phenotype (%) [8]: 70%
Total Cell Count [8]: 1894

CCc1cc2c(cc1CC)CC(NC[C@H](O)c1ccc(O)c3[nH]c(=O)ccc13)C2 [INDACATEROL]
Population Apoptotic (%) [1]: 48%
Population Fragmented Nuclei (%) [1]: 10%
Population Healthy Nuclei (%) [1]: 47%
Population Hoechst High Intensity Objects (%) [1]: 16%
Population Membrane Permeable-Phenotype (%) [1]: 4%
Population Mitochondria Different-Phenotype (%) [1]: 74%
Population Mitotic Cells (%) [1]: 51%
Population Normal (%) [1]: 83%
Population Pyknosed Nuclei (%) [1]: 42%
Population Tubulin-Different-Phenotype (%) [1]: 53%
Total Cell Count [1]: 240
Population Apoptotic (%) [2]: 6%
Population Fragmented Nuclei (%) [2]: 8%
Population Healthy Nuclei (%) [2]: 36%
Population Hoechst High Intensity Objects (%) [2]: 3%
Population Membrane Permeable-Phenotype (%) [2]: 10%
Population Mitochondria Different-Phenotype (%) [2]: 50%
Population Mitotic Cells (%) [2]: 93%
Population Normal (%) [2]: 96%
Population Pyknosed Nuclei (%) [2]: 55%
Population Tubulin-Different-Phenotype (%) [2]: 51%
Total Cell Count [2]: 228
Population Apoptotic (%) [3]: 93%
Population Fragmented Nuclei (%) [3]: 19%
Population Healthy Nuclei (%) [3]: 12%
Population Hoechst High Intensity Objects (%) [3]: 30%
Population Membrane Permeable-Phenotype (%) [3]: 0%
Population Mitochondria Different-Phenotype (%) [3]: 61%
Population Mitotic Cells (%) [3]: 6%
Population Normal (%) [3]: 69%
Population Pyknosed Nuclei (%) [3]: 67%
Population Tubulin-Different-Phenotype (%) [3]: 61%
Total Cell Count [3]: 204
Population Apoptotic (%) [4]: 82%
Population Fragmented Nuclei (%) [4]: 8%
Population Healthy Nuclei (%) [4]: 17%
Population Hoechst High Intensity Objects (%) [4]: 12%
Population Membrane Permeable-Phenotype (%) [4]: 3%
Population Mitochondria Different-Phenotype (%) [4]: 90%
Population Mitotic Cells (%) [4]: 17%
Population Normal (%) [4]: 87%
Population Pyknosed Nuclei (%) [4]: 74%
Population Tubulin-Different-Phenotype (%) [4]: 87%
Total Cell Count [4]: 215
Population Apoptotic (%) [5]: 48%
Population Fragmented Nuclei (%) [5]: 10%
Population Healthy Nuclei (%) [5]: 57%
Population Hoechst High Intensity Objects (%) [5]: 16%
Population Membrane Permeable-Phenotype (%) [5]: 4%
Population Mitochondria Different-Phenotype (%) [5]: 70%
Population Mitotic Cells (%) [5]: 52%
Population Normal (%) [5]: 83%
Population Pyknosed Nuclei (%) [5]: 32%
Population Tubulin-Different-Phenotype (%) [5]: 43%
Total Cell Count [5]: 279
Population Apoptotic (%) [6]: 22%
Population Fragmented Nuclei (%) [6]: 7%
Population Healthy Nuclei (%) [6]: 55%
Population Hoechst High Intensity Objects (%) [6]: 2%
Population Membrane Permeable-Phenotype (%) [6]: 3%
Population Mitochondria Different-Phenotype (%) [6]: 42%
Population Mitotic Cells (%) [6]: 77%
Population Normal (%) [6]: 97%
Population Pyknosed Nuclei (%) [6]: 37%
Population Tubulin-Different-Phenotype (%) [6]: 55%
Total Cell Count [6]: 282
Population Apoptotic (%) [7]: 98%
Population Fragmented Nuclei (%) [7]: 22%
Population Healthy Nuclei (%) [7]: 11%
Population Hoechst High Intensity Objects (%) [7]: 33%
Population Membrane Permeable-Phenotype (%) [7]: 6%
Population Mitochondria Different-Phenotype (%) [7]: 50%
Population Mitotic Cells (%) [7]: 1%
Population Normal (%) [7]: 66%
Population Pyknosed Nuclei (%) [7]: 65%
Population Tubulin-Different-Phenotype (%) [7]: 50%
Total Cell Count [7]: 213
Population Apoptotic (%) [8]: 95%
Population Fragmented Nuclei (%) [8]: 5%
Population Healthy Nuclei (%) [8]: 20%
Population Hoechst High Intensity Objects (%) [8]: 15%
Population Membrane Permeable-Phenotype (%) [8]: 2%
Population Mitochondria Different-Phenotype (%) [8]: 97%
Population Mitotic Cells (%) [8]: 4%
Population Normal (%) [8]: 84%
Population Pyknosed Nuclei (%) [8]: 74%
Population Tubulin-Different-Phenotype (%) [8]: 89%
Total Cell Count [8]: 219
Population Apoptotic (%) [9]: 43%
Population Fragmented Nuclei (%) [9]: 12%
Population Healthy Nuclei (%) [9]: 72%
Population Hoechst High Intensity Objects (%) [9]: 9%
Population Membrane Permeable-Phenotype (%) [9]: 0%
Population Mitochondria Different-Phenotype (%) [9]: 45%
Population Mitotic Cells (%) [9]: 56%
Population Normal (%) [9]: 90%
Population Pyknosed Nuclei (%) [9]: 14%
Population Tubulin-Different-Phenotype (%) [9]: 33%
Total Cell Count [9]: 393
Population Apoptotic (%) [10]: 22%
Population Fragmented Nuclei (%) [10]: 7%
Population Healthy Nuclei (%) [10]: 73%
Population Hoechst High Intensity Objects (%) [10]: 7%
Population Membrane Permeable-Phenotype (%) [10]: 5%
Population Mitochondria Different-Phenotype (%) [10]: 17%
Population Mitotic Cells (%) [10]: 77%
Population Normal (%) [10]: 92%
Population Pyknosed Nuclei (%) [10]: 18%
Population Tubulin-Different-Phenotype (%) [10]: 49%
Total Cell Count [10]: 448
Population Apoptotic (%) [11]: 91%
Population Fragmented Nuclei (%) [11]: 29%
Population Healthy Nuclei (%) [11]: 2%
Population Hoechst High Intensity Objects (%) [11]: 35%
Population Membrane Permeable-Phenotype (%) [11]: 25%
Population Mitochondria Different-Phenotype (%) [11]: 25%
Population Mitotic Cells (%) [11]: 8%
Population Normal (%) [11]: 64%
Population Pyknosed Nuclei (%) [11]: 67%
Population Tubulin-Different-Phenotype (%) [11]: 0%
Total Cell Count [11]: 209
Population Apoptotic (%) [12]: 98%
Population Fragmented Nuclei (%) [12]: 9%
Population Healthy Nuclei (%) [12]: 17%
Population Hoechst High Intensity Objects (%) [12]: 17%
Population Membrane Permeable-Phenotype (%) [12]: 6%
Population Mitochondria Different-Phenotype (%) [12]: 96%
Population Mitotic Cells (%) [12]: 1%
Population Normal (%) [12]: 82%
Population Pyknosed Nuclei (%) [12]: 73%
Population Tubulin-Different-Phenotype (%) [12]: 96%
Total Cell Count [12]: 214
